mIAP block – mouse IAP inhibition; purified mouse IAP, CDP-Star luminescence, 30 min; inhibition, % at 10 µM; hit rate 0.2% among 330,000;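 active means inhibition of at least 40% at 10 µM in the primary screen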;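 further: plate controls were DMSO with enzyme for no effect and no enzyme wells for full effect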
hIAP block – blocks human intestinal alkaline phosphatase; AID 2544; inhibition, % at 10 µM; hit rate 0.12% among 330,000; purified IAP, CDP-Star luminescence, 30 min; P09923;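 active means inhibition reaching a set limit with compound at 10 µM in the primary screen, cut at about 35% in these data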;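 further: plate controls were DMSO wells with enzyme for no effect and no-enzyme buffer wells for full effect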
Target sequence (P09923 whole entry, looked up): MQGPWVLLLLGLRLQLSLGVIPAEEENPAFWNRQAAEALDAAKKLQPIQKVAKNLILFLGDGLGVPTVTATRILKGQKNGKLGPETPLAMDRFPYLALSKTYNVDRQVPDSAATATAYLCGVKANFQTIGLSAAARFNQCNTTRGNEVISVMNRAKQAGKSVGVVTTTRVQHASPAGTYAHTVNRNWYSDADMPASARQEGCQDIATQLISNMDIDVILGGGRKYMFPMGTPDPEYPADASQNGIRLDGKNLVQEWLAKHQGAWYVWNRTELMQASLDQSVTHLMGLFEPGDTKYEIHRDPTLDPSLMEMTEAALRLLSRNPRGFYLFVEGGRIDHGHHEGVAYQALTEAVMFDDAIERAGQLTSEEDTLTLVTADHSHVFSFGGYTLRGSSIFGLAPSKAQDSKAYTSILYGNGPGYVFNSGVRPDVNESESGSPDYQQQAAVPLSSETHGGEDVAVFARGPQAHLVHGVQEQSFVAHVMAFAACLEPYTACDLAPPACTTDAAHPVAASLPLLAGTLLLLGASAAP
mIAP act – mouse IAP activation; muIAP, CDP-Star luminescence, 30 min; hits give high values; 1 = vehicle-only enzyme signal, 0 = enzyme-free wells; activation factor at 10 µM; hit rate 0.24% among 330,000;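 active means activation factor of at least 2 at 20 µM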
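System: Mouse IAP enzyme | Also added: CDP-Star substrate | Dosing: Compounds dispensed in DMSO | Schedule: 30 min enzyme-substrate-compound incubation at room temperature | Technique: Chemiluminescence readout | Control set: DMSO-only wells and no-enzyme negative control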
hIAP activ – increases human intestinal alkaline phosphatase activity | purified human IAP, CDP-Star luminescence, 30 min; hits give high values; 1 = vehicle-only enzyme, 0 = enzyme-free background | activation factor at 10 µM | hit rate 0.16% among 330,000;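 active means activation factor of the enzyme at least 2-fold when tested at 20 µM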
bIAP inh – intestinal alkaline phosphatase (bovine) inhibition; 190,000 tested, under 10 active; inhibition, % at 20 µM; purified bovine IAP, CDP-star luminescence, 30 min; AID 1019;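 active means over 50% inhibition of intestinal alkaline phosphatase at 20 µM in the single-dose screen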
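test system = bovine IAP enzyme | medium = DEA buffer 100 mM, pH 9.8, with MgCl2 1.0 mM, ZnCl2 0.02 mM | detection = luminescence | dosing = single compound dose of 20 µM, 2% DMSO final | incubation = 30 min reaction at room temperature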
bIAP act – intestinal alkaline phosphatase (bovine) activation; purified bovine IAP, CDP-star luminescence, 30 min; hits give high values; fold of DMSO-control signal, blank-subtracted; hit rate 0.17% among 200,000; activation factor at 20 µM;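 active means activation factor of 2 or more at 20 µM, a signal rise over negative controls twice the positive control's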
hIAP act confirm – human IAP activation confirmation. shares compounds with hIAP activ. purified IAP, CDP-Star luminescence, 30 min; hits give low values. activation (%Activity, negative = activation), % at 8.3 µM. hit rate 10% among 880;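 active means at least twofold enzyme activation in any of six single-dose repeats, which the averaged readout prints as negative percent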
* hit, by the source's call; · = not tested or not shown. Rows were chosen to be rich in hits. Some 0.77% of all compounds tested hit in one or more screens of this group.

SMILES | mIAP block | hIAP block | mIAP act | hIAP activ | bIAP inh | bIAP act | hIAP act confirm
O=C(NNc1nc2c(F)cccc2s1)c1cc(=O)c2ccccc2o1 | 20 | -174 | 0.8 | 2.7* | 4 | 1 | 11
CCn1c(C(O)c2cc(OC)c(OC)c(OC)c2)nc2ccccc21 (stereo unspecified) | -6 | -11 | 1.1 | 1.1 | · | · | ·
CCCn1c(=O)c(C(=O)NNC(=O)c2ccc(Cl)cc2Cl)c(O)c2ccccc21 | 3 | -195 | 0.97 | 2.9* | · | · | -68
COc1ccc2c(c1)c1nnc(SCC(=O)N3CCCCC3C)nc1n2C (stereo unspecified) | · | · | · | · | 5 | 1 | ·
O=C(Nc1ccc(S(=O)(=O)N2CCCCC2)cc1)c1ccccc1Cl | -1 | 14 | 1 | 0.86 | 19 | 0.8 | ·
COc1ccc(Oc2nc(-c3cccnc3)nc3ccccc23)cc1 | 4 | 10 | 0.96 | 0.91 | · | · | ·
COc1ccc2nc(NNC(=O)c3cc(=O)c4ccccc4o3)sc2c1 | 14 | -124 | 0.86 | 2.2* | 4 | 1 | -71
COC(=O)c1ccc(N2CCOCC2)c(NC(=O)Nc2cccc(OC)c2)c1 | -23 | 0 | 1.2 | 1 | -1 | 1 | ·
CCc1cccc(CC)c1NC(=O)CN(CC(=O)O)CC(=O)O | -5 | -110 | 1.1 | 2.1* | · | · | -5
C[C@@H]1C[C@H]2[C@@H]3C[C@H](F)C4=CC(=O)C=C[C@]4(C)[C@@]3(Cl)[C@@H](O)C[C@]2(C)[C@H]1C(=O)COC(=O)C(C)(C)C | 6 | -17 | 0.94 | 1.2 | · | · | ·
O=C(CSc1nnc(Cc2ccccc2)n1-c1ccccc1)NNC(=O)Cc1ccccc1 | 0 | -114 | 1 | 2.1* | -61 | 1.6 | -46
CCCN(C(=O)CCNC(=O)c1ccc(Cl)cc1)c1c(N)n(Cc2ccccc2)c(=O)[nH]c1=O | 9 | -18 | 0.91 | 1.2 | · | · | ·
Cc1cc(C)n(CCOc2ccc(Br)cc2)n1 | 1 | 5 | 0.99 | 0.95 | · | · | ·
CCCCCCCn1c(=N)n(CC(=O)c2ccco2)c2ccccc21 | 6 | 37* | 0.94 | 0.63 | 1 | 1 | -50*
CCCOc1ccc(/C(O)=C2\C(=O)C(=O)N(c3ccccn3)C2c2ccccc2F)cc1C (stereo unspecified) | 6 | 2 | 0.94 | 0.98 | · | · | ·
O=C(NCCCN1CCOCC1)c1ccc2c(c1)N(Cc1ccc(Cl)cc1)C(=O)c1ccccc1S2=O (stereo unspecified) | 8 | 37* | 0.92 | 0.63 | · | · | -48*
O=c1c(O[C@@H]2O[C@H](CO)C(O)C2O)c(-c2ccc(O)c(O)c2)oc2cc(O)cc(O)c12 (stereo partly specified) | 38 | 59* | 0.62 | 0.41 | · | · | 4
COc1c(-c2ccc(O)cc2)oc2cc(O)cc(O)c2c1=O | 13 | 28 | 0.87 | 0.71 | · | · | ·
O=C(NC(=S)NNC(=O)c1ccccc1O)c1cccnc1 | 17 | -106 | 0.83 | 2.1* | -8 | 1.1 | -1
O=C(NN1C(=O)/C(=C/c2ccc(O)c([N+](=O)[O-])c2)SC1=S)c1ccccc1Cl | 25 | 35* | 0.75 | 0.65 | 16 | 0.8 | 39
CCOC(=O)C1Nc2ccc(OC(F)(F)F)cc2C2C=CCC12 (stereo unspecified) | -4 | 9 | 1 | 0.91 | · | · | ·
O=C(Nc1ccncc1)Nc1cccc(C(F)(F)F)c1 | -8 | -3 | 1.1 | 1 | · | · | ·
CSc1ccccc1C(=O)N1CCN(S(=O)(=O)c2sc(C(=O)O)c(C)c2C(=O)O)CC1 | 10 | 14 | 0.9 | 0.86 | · | · | ·
O=C1CCc2cc(NS(=O)(=O)c3ccc(Br)cc3)cc3c2N1CC3 | -4 | -7 | 1 | 1.1 | · | · | ·
Cc1cc(NC(=O)c2ccc(N3C(=O)CCC3=O)cc2)no1 | -1 | 0 | 1 | 1 | 8 | 0.9 | ·
N#CC1=C(N)Oc2cc(N)ccc2C1c1cccc(Br)c1 (stereo unspecified) | 12 | -27 | 0.88 | 1.3 | · | · | ·
CCNS(=O)(=O)c1ccc(CCC(=O)N2CCCC2)cc1 | -3 | 42* | 1 | 0.58 | · | · | 4
CC(O)[C@H]1CNC(=O)C(=O)N1CCCCC1CCCCC1 (stereo partly specified) | -8 | -15 | 1.1 | 1.1 | · | · | ·
CCCn1c(/C=C/c2ccccc2)nc2ccccc21 | 4 | -214 | 0.96 | 3.1* | 21 | 0.8 | 37
CN1C(=O)/C(=C\c2cc(N=Nc3ccccc3)ccc2O)SC1=S | 26 | 38* | 0.74 | 0.62 | 27 | 0.7 | 3

Source: PubChem BioAssay
